Experimental data of several laboratories.
Protocols differ between the studies behind these lines.

C=C(CC(=O)OCc1oc(=O)oc1C)C(=O)O — Papp (PAMPA; 10 µM, 4 h): ~15 ×10⁻⁶ cm/s
CN(C)C(=O)c1cc2cnc(Nc3ccc(N4CCNCC4)cn3)nc2n1C1CCCC1 — AUC (male Sprague-Dawley rat, plasma; intraperitoneal, 100 mg/kg): 12200 ng·h/mL
NCCOCC(=O)N1CCC[C@H](C(=O)NCc2nc(-c3ccc(C(F)(F)F)cc3)cs2)C1 — AUC (male Sprague-Dawley rat, plasma; oral, 3 mg/kg): 0.071 µM·h
Cc1c(S(=O)(=O)N2CCn3nccc3C2)cc(C(=O)NCc2c(F)ccnc2N2CCCC2)n1C — Papp (PAMPA): 16.8 ×10⁻⁶ cm/s
CCOCC(=O)N1CCC[C@H](C(=O)NCc2nc(-c3ccc(C#N)nc3)cs2)C1 — AUC (male Sprague-Dawley rat, plasma; oral, 3 mg/kg): 21 µM·h
C=C(CC(=O)OCOC(=O)OC(C)C)C(=O)OCOC(=O)OC(C)C — Papp (PAMPA; 10 µM, 4 h, pH 7.4): > 10 ×10⁻⁶ cm/s
C[C@H]1Oc2cc(cnc2N)-c2c(nn(C)c2C#N)CN(C)C(=O)c2ccc(F)cc21 — AUC(0-inf) (male Sprague-Dawley rat, plasma; oral, 5 mg/kg, single dose): 1870 ng·h/mL
CCOCC(=O)N1CCC[C@H](C(=O)NCc2nc(-c3ccc(C)nc3)cs2)C1 — AUC (male Sprague-Dawley rat, plasma; oral, 3 mg/kg): 32 µM·h
COc1nc(-c2cccc(-c3ccccc3)c2C)ccc1CNCCNC(=O)CCCCCCCCCCC(=O)N1CCN(CCNC(=O)c2cc3c(=O)n4cccc(C)c4nc3n(CCc3cccs3)c2=N)CC1 — AUC(0-t) (male Sprague-Dawley rat, plasma; intraperitoneal, 4 mg/kg): 2440 ng·h/mL
